Values after ≈ are worked out from the molar mass of the structure shown. Where only a bound is given, the exact number is not on record here.

Series [1] is described as follows: Antifungal activity against Histoplasma capsulatum G217B ATCC 26032 assessed as inhibition of visible growth after 5 days. Type of series: functional. Put shortly: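 Wild-type G217B yeasts kept in HMM at 37 °C under 5% CO2. Wells held 2×10^5 yeasts (hemocytometer count) with a two-fold dilution series from 40 to 0.078 µM, at 1% DMSO in the top dilution. Plates were agitated twice daily and growth followed by A595 over 5 days. MIC is the lowest concentration with no visible growth on visual inspection of the plates.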

A further series relates to Cryptococcus neoformans. Briefly: Antifungal activity against Cryptococcus neoformans MATalpha serotype A strain H99 assessed as inhibition of visible growth after 5 days. The note with it: MATalpha serotype A strain H99, 120 h. Type of series: functional.
The nature of series [2]: Cytotoxicity against human HepG2 cells after 72 hrs by crystal violet staining method. In kind it is cell-based. Particulars: read-out: MIC50. The essentials: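 HepG2 cells in MEM with 10% FBS and 2 mM L-glutamine were seeded at 1×10^4 per well and left to adhere overnight. Compound was added at 0.3 to 80 µM for 72 h. Cells were fixed in 3% paraformaldehyde, stained with 0.1% crystal violet, and the dye taken up in 10% acetic acid and read at A590. Values were normalised to DMSO-matched controls, in triplicate.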

A short description of series [3]: Selectivity index, ratio of MIC50 for human HepG2 cells to MIC50 for Histoplasma capsulatum strain G217B ATCC 26032.
A short description of series [4]: Cytotoxicity against mouse P388D1 […] cells after 48 hrs by crystal violet staining method. Type of series: cell-based. The note with it: P388D1, 48 h.

Broadly, the MIC is the lowest concentration that inhibits growth of the organism. The MIC50 is an inhibitory concentration at the 50% level, which refers to growth in some studies and to a panel of isolates in others. Turning to `O=C(CCC1CCCCC1)Nc1ncc(CCc2ccccc2)s1`, in series [1], the MIC is 2.5 µM (≈ 0.856 µg/mL) and the MIC50 came to 0.7 µM (≈ 0.24 µg/mL). In the series with Cryptococcus neoformans, the MIC was above 20 µM and the MIC50 is above 10 µM. For the same molecule, the CC50 at 72 h in series [2] was above 40 µM. The Ratio in series [3] is above 50.
Regarding `O=C(Nc1ncc(Cc2ccccc2)s1)C1CCCC1`, the results for the MIC (in series [1]; in the series with Cryptococcus neoformans) were 5 µM (≈ 1.43 µg/mL) and 10 µM (≈ 2.86 µg/mL), respectively. The MIC50 in series [1] was found to be 1.6 µM (≈ 0.458 µg/mL); with Cryptococcus neoformans, 3.6 µM (≈ 1.03 µg/mL). Also, the CC50 at 72 h in series [2] is above 40 µM. In addition, the Ratio in series [3] is recorded as above 24.
Take `O=C(Nc1ncc(Cc2ccccc2)s1)C1CCCCC1`: the MIC (in series [1]; with Cryptococcus neoformans) was 5 µM (≈ 1.5 µg/mL) each time. Further, the figures for the MIC50 (in series [1]; in the series with Cryptococcus neoformans) were 1.6 µM (≈ 0.481 µg/mL) and 1.3 µM (≈ 0.391 µg/mL), respectively. In addition, in series [2], the CC50 at 72 h was above 40 µM. The Ratio in series [3] is above 21.
With `O=C(CCC1CCCCC1)Nc1ncc(Cc2cccc(Cl)c2)s1`, in series [1], the MIC was 2.5 µM (≈ 0.907 µg/mL) and the MIC50 turned out to be 1.1 µM (≈ 0.399 µg/mL). In addition, in the series on Cryptococcus neoformans, the minimum inhibitory concentration (MIC) was above 20 µM and the MIC50 was above 10 µM. In addition, in series [2], the CC50 at 72 h was determined as 39 µM. The Ratio in series [3] is on record as 65.
One may read the IC50 as the concentration at which inhibition is half-maximal. Turning to `O=C(Nc1ncc(Cc2cccc3ccccc23)s1)C1CCCCC1`, in series [1], the MIC is 0.6 µM (≈ 0.21 µg/mL) and the MIC50 was 0.4 µM (≈ 0.14 µg/mL). In the series with Cryptococcus neoformans, the MIC is 0.6 µM (≈ 0.21 µg/mL) and the MIC50 stood at 0.4 µM (≈ 0.14 µg/mL). Also, the CC50 at 72 h in series [2] came to 39 µM. The Ratio in series [3] is 97. In series [4], this molecule had an IC50 of 54 µM.
As to `O=C(CCC1CCCCC1)Nc1ncc(Cc2cccc(F)c2)s1`, in series [1], the MIC was determined as 2.5 µM (≈ 0.866 µg/mL) and the MIC50 worked out at 0.8 µM (≈ 0.277 µg/mL). Besides, in the series on Cryptococcus neoformans, the MIC was above 20 µM and the MIC50 was above 10 µM. In series [2], the CC50 at 72 h is 40 µM. Also, the Ratio in series [3] is reported as 57.

Values taken from ChEMBL document CHEMBL3393037, “Design, synthesis, and biological evaluation of aminothiazole derivatives against the fungal pathogens Histoplasma capsulatum and Cryptococcus neoformans” (Bioorg Med Chem, 2015).
